Screening results from PubChem.
Cneo AK release: causes C. neoformans cell lysis; hit rate 0.2% among 360,000; lysis activity, % at 15 µM; adenylate kinase release luminescence, 4 h; normalised: neutral wells 0, clomiphene wells 100; AID 651654;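 active means mean lysis activity across replicates of at least 80%, whatever share of replicates individually reach that level; inactive means mean lysis activity below 80%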
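Assay system: C. neoformans cells. Amount: yeast cell density of 5 × 10^6 cells/mL. Technique: AK luminescence. Buffer or medium: YPD. Times: static 4 h at 37 °C with compound, 1 h detection. Dosing: single-point compound dose. Read-out: lysis from increased AK signal.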
HIV Env fusion: blocks HIV Env-driven cell-cell fusion; hit rate 1.1% among 360,000; HeLa-JRFL Env/CEM21 cell fusion, luciferase; inhibition, % at 12.3 µM;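 active means mean replicate inhibition score of at least 50 and every replicate individually at or above 50; inconclusive means only one of the two criteria met; inactive means mean below 50 and not all replicates reaching 50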;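 further: 0% = plate neutral controls and 100% = maraviroc near 300 nM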
esBAF inh: SWI/SNF esBAF complex inhibition; mouse ES cells, Bmi1-luciferase knock-in reporter, 24 h; 100% = twice the neutral-well signal; reporter increase, % at 12.5 µM; hit rate 2% among 350,000; AID 602393; in the data active means activation above about 40%; inconclusive means no clear call, values can overlap the other calls;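 further: 0% = median of the plate's neutral control wells and 100% = double that signal; a rise in the Bmi1 reporter signal indicates esBAF inhibition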
MITF TRPM1 HTS: MITF TRPM1 promoter activation in melanoma cells; activation, % at 12.5 µM; hit rate 0.75% among 300,000; SK-MEL-5 TRPM1-promoter luciferase, 24 h; % of positive control, neutral wells = 0;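 active means mean activation of at least 80% with every replicate also reaching 80%; inconclusive means mean reaches 80% but some replicate falls short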;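 further: 0% = neutral control wells and 100% = parthenolide positive control wells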
ERAP1 HTS inh: blocks human ERAP1 aminopeptidase activity; recombinant ERAP1, Leu-AMC fluorescence, 60 min; hit rate 0.15% among 340,000; inhibition, % at 10.7 µM;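 active means mean replicate inhibition of at least 30%, or all replicates individually reaching that 30% level; inactive means mean below 30% and not every replicate reaching it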;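 further: 0% = neutral control wells and 100% = L-leucinethiol positive control wells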
Target sequence (Q9NZ08 whole entry, looked up): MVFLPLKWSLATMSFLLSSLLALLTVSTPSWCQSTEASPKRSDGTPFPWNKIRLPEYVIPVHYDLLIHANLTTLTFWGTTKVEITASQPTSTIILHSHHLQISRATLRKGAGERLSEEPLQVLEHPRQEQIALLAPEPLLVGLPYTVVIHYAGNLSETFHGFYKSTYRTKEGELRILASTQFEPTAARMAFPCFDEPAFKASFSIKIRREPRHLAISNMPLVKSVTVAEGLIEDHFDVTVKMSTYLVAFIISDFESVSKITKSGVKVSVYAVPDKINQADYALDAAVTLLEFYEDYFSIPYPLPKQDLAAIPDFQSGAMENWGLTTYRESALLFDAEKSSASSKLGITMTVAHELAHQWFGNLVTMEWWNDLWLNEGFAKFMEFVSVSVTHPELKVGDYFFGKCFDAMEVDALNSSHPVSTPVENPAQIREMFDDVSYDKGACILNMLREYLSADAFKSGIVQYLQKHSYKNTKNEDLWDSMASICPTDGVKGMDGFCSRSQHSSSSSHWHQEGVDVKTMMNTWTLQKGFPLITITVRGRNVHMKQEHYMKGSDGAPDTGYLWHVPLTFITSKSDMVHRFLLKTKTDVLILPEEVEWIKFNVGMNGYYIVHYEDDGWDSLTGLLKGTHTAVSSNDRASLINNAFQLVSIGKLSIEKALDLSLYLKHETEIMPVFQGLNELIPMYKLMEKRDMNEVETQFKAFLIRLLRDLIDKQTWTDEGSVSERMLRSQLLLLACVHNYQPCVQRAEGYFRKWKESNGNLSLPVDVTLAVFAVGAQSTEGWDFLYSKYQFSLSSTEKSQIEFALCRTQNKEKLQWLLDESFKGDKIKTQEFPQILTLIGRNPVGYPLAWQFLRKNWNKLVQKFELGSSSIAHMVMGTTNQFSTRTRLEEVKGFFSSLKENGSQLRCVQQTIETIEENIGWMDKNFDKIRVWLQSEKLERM
Wnt bcat act: Wnt/beta-catenin pathway activation. hit rate 1.2% among 300,000. Wnt/beta-catenin reporter cell assay, activator, plate reader. activation, % at 9.35 µM. AID 743398; in the data active means activation above about 30%, passing the limit was not always enough; inconclusive means no clear call, values can overlap the other calls;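 further: 0% = neutral control wells and 100% = positive control wells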
* = called active by the depositor; i = inactive; ? = inconclusive; . = no result given; [ ] = dose if it differs, or a comment. Most compounds without a hit are left out; they make up all but 3.5% or so of the library.

SMILES	Cneo AK release	HIV Env fusion	esBAF inh	MITF TRPM1 HTS	ERAP1 HTS inh	Wnt bcat act
Cc1cccc(-c2nnc3n2N=C(c2ccccc2)CS3)c1	-1	-90	5	3	.	.
Cc1ccc(S(=O)(=O)N[C@@H]2C=C[C@H](CC(=O)N3CCC(Cc4ccccc4)CC3)O[C@H]2CO)cc1	3	13[16.7 µM]	14	.	-3	.
Cc1noc(C)c1NC(=O)N[C@H]1CC[C@H](CCNC(=O)C2CC2)O[C@H]1CO	-9	-6[16.7 µM]	-3	.	1	.
O=C(Nc1ccon1)c1sc2cc(F)ccc2c1Cl	-2	.	71*	.	.	.
NNCCc1ccccc1	-2	5	63*	60	2	27
O=C(NC(=S)Nc1cccc([N+](=O)[O-])c1)c1ccco1	.	-56	49*	21	.	14
COCC#Cc1ccc2c(c1)O[C@@H](CN(C)Cc1ccncc1)[C@H](C)CN([C@H](C)CO)S2(=O)=O	-2	-6[16.7 µM]	5	.	-1	.
O=c1cc(-c2ccccc2)c2c(O)cc(O)cc2o1	-1	-1	4	4	1	0
C[C@@H]1CN([C@@H](C)CO)C(=O)Cc2cc(NS(=O)(=O)c3ccc(Cl)cc3)ccc2O[C@@H]1CN(C)Cc1ccncc1	1	.	-4	.	0	.
Cc1ccc2[nH]c3c(N4CCN(Cc5ccccc5)CC4)ncnc3c2c1	-16	97*	-33	-29	.	.
C[C@@H]1CN([C@@H](C)CO)C(=O)c2cc(NC(=O)Nc3ccc4c(c3)OCO4)ccc2O[C@@H]1CN(C)C(=O)Nc1ccc(F)cc1	1	-7[16.7 µM]	-1	.	.	.
CC(C)c1nc(SCC(=O)c2ccc(F)cc2)c2ccccc2n1	.	2	.	-1	6	1
CCC(=O)N(C)C[C@@H]1Oc2cc(C#Cc3ccccc3)ccc2S(=O)(=O)N([C@@H](C)CO)C[C@H]1C	-2	59*[16.7 µM]	-1	.	1	.
CCOC(=O)c1c(C)oc2c1cc(O)c1ccccc12	.	.	.	47	.	.
CC1CCc2nc(NC(=O)c3ccc(N4C(=O)CCC4=O)cc3)sc2C1 (centres undefined)	-2	16	16	0	-2	2
O=C(NCC1CCCO1)c1c(O)c2ccccc2[nH]c1=O (centres undefined)	-2	.	51*	.	.	.
C[C@H]1CN([C@@H](C)CO)S(=O)(=O)c2ccc(-c3ccccc3)cc2O[C@H]1CN(C)Cc1ccccc1	.	55*[16.7 µM]	-15	.	.	.
COc1ccc(CNC(=O)C[C@H]2CC[C@H]3[C@H](COc4ccc(NC(=O)C5CC5)cc4C(=O)N3C)O2)cc1	14	-9[16.7 µM]	4	.	-1	.
COc1cc2c(cc1OC)CN(c1ccc3ccccc3n1)CC2	-1	-17	?	53	2	7
CCOC(=O)CSc1nnc(-c2ccccc2)c(-c2ccccc2)n1	-8	11	-12	4	0	-3
COc1cccc(/C=C/C(=O)c2ccc[nH]2)c1	-4	-129	60*	42	.	.
COCC(=O)N(C)C[C@H]1Oc2cc(-c3ccc(C#N)cc3)ccc2S(=O)(=O)N([C@H](C)CO)C[C@H]1C	-4	-1[16.7 µM]	3	.	-3	.
COc1ccc(-c2cc(C(=O)NC3CCCC3)no2)cc1	-1	-47	7	67	3	18
CN(C)c1ccc(NC(=O)c2ccc(COc3cccc(Cl)c3)o2)cc1	-4	.	74*	13	.	.
COc1ccc(CNc2ccc(Br)cc2)cc1	.	-9	.	58	3	43*
SMILES	Cneo AK release	HIV Env fusion	esBAF inh	MITF TRPM1 HTS	ERAP1 HTS inh	Wnt bcat act
C[C@@H]1CN([C@@H](C)CO)C(=O)c2cccc(NC(=O)Nc3ccc4c(c3)OCO4)c2O[C@H]1CN(C)Cc1ccccc1	38	2[16.7 µM]	35	.	0	.
O=C(Nc1ccc2c(c1)OCCO2)C(c1ccncc1)n1c(=O)c(-c2cc3ccccc3[nH]2)nc2ccccc21 (centres undefined)	.	43	.	.	-7	53*
C/C=C/c1ccc([C@@H]2[C@@H](CN(C)C(=O)CC)N(C(=O)C3CC3)[C@H]2CO)cc1	4	.	8	.	-2	.
COc1cccc(N(C(=O)c2cnccn2)C(C(=O)NC2CCCCC2)c2ccc(Cl)cc2)c1 (centres undefined)	-1	i	.	6	.	2
Clc1ncccc1-c1nnn(-c2ccccc2Br)n1	-1	-55	50*	66	.	17
COc1ccc(C2=NOC(Cn3nc(C(=O)NCc4cccc(Br)c4)cc3-c3ccccc3)C2)cc1 (centres undefined)	1	85*	-3	14	4	-3
COc1ccc(CN(C(=O)c2nsc(Cl)c2Cl)C(C(=O)NC2CCCC2)c2ccc(C)cc2)cc1 (centres undefined)	.	39	.	14	0	2
Cc1cccc2nc(CSc3ccc(Cl)cc3)cn12	5	3	76*	101*	3	13
COc1cccc(S(=O)(=O)N2C[C@H](O)COC[C@@H]3O[C@@H](CC(=O)N4CCCCC4)CC[C@H]32)c1	41	.	-2	.	-3	.
C[C@H]1CN([C@@H](C)CO)C(=O)Cc2cc(NC(=O)Cc3cn(C)c4ccccc34)ccc2O[C@H]1CN(C)S(=O)(=O)c1ccccc1	0	67*[16.7 µM]	-2	.	0	.
O=C(Nc1nc2ccccc2[nH]1)c1ccccc1O	.	-136	.	?	2	42*
O=C1CCCc2c1[nH]c1ccc(Cl)cc21	9	83*	-3	-44	.	-36
Cc1cc(Cl)c2oc(C(=O)N(C)Cc3cc(C)[nH]n3)c(C)c2c1	-2	-10	1	4	3	9
Cc1ccc(S(=O)(=O)Nc2ccc3c(c2)C(=O)N([C@H](C)CO)C[C@@H](C)[C@H](CN(C)S(=O)(=O)c2cn(C)cn2)O3)cc1	1	4[16.7 µM]	2	.	3	.
COc1cc(Cl)ccc1OCc1cc(C(=O)NC(C)Cc2cnccn2)no1 (centres undefined)	-1	-57	67*	88*	-1	47*
COc1ccc(C(=O)Nc2ccc([N+](=O)[O-])cn2)cc1OC	3	-5	.	20	2	0
CC(C)NC(=O)N(C)C[C@H]1Oc2ccc(NC(=O)NC3CCCCC3)cc2C(=O)N([C@H](C)CO)C[C@H]1C	-2	4[16.7 µM]	1	.	1	.
Cn1c(=O)c2c(ncn2CC(=O)OCC(=O)NCc2ccccc2Cl)n(C)c1=O	-1	8	.	1	.	36*
C[C@H](CO)N1C[C@H](C)[C@H](CN(C)S(=O)(=O)c2ccccc2)Oc2ccc(NS(=O)(=O)c3ccccc3)cc2CC1=O	-2	91*[16.7 µM]	1	.	-2	.
COC(=O)c1ccsc1NC(=O)CCc1ccccc1	-5	-25	48*	34	-3	18
